Series [1] is described as follows: Cytotoxicity against african green monkey Vero cells assessed as reduction in cell viability after 72 hrs by cell titer-blue fluorescent assay. Type of series: cell-based. The settings on record: chlorocebus sabaeus. Summed up: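 Uninfected Vero (CCL-81) cells were seeded at 1 × 10^5 cells/mL, grown for 24 h at 37°C with 5% CO2, then exposed to compound at 4 to 4000 µg/mL for 72 h. CellTiter-Blue was added for 2 h in the dark, and fluorescence was read at 560/590 nm. Viability is given as % of control, from at least three repeats.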

Series [2] deals with Chikungunya virus. Briefly: Antiviral activity against Chikungunya virus LR2006_OPY1 infected in african green monkey Vero cells assessed as reduction in virus-induced cytopathogenicity at 100 ug/mL after 3 days by cell titer-blue fluorescent assay. The series is classed as functional, cell-based. Background: Damage to the host cells serves as the signal in cytopathic effect assays.

The subject of series [3] is Chikungunya virus. Briefly: Antiviral activity against Chikungunya virus LR2006_OPY1 infected in african green monkey Vero cells assessed as reduction in virus-induced cytopathogenicity after 3 days by cell titer-blue fluorescent assay. Type of series: functional, cell-based. To be noted: 72 h.

Active and inactive are the calls of the source. The rule behind the calls is not given here.

For the molecule `O=C1NC(=S)S/C1=C\c1ccc(O)cc1`, the CC50 (commonly the concentration that lowers cell viability or growth by half) at 72 h in series [1] was over 100 µM. The inhibition result in series [2] is “inactive”.
For the molecule `O=C1NC(=S)S/C1=C\c1ccc2ccccc2c1`, the CC50 at 72 h in series [1] was over 100 µM. In addition, in series [3], the IC50 (in general, the concentration that gives 50% inhibition) turned out to be 3.6 µM.
As to `N=C1NC(=O)/C(=C/c2ccc(O)cc2)S1` [MIRIN], the CC50 at 72 h in series [1] was over 100 µM. In addition, the inhibition entry in series [2] was “inactive”.
The corresponding values for `O=C1NC(=S)S/C1=C\c1ccccc1[N+](=O)[O-]` are over 100 µM and “inactive”.
For `COc1ccc(/C=C2\SC(=S)NC2=O)cc1` the same measures were over 100 µM and “inactive”.
For `O=C1NC(=S)S/C1=C\c1ccc(Cl)cc1` the same measures were over 100 µM and “inactive”.
With `CN(C)c1ccc(/C=C2\SC(=S)NC2=O)cc1`, the CC50 at 72 h in series [1] is over 100 µM. Moreover, the inhibition entry in series [2] is “inactive”.
`NC1=NC(=O)/C(=C/c2ccccc2[N+](=O)[O-])S1`: the CC50 at 72 h in series [1] is over 100 µM. The IC50 in series [3] amounted to 40.1 µM.
With `O=C1NC(=S)S/C1=C\c1cccs1`, in series [1], the CC50 at 72 h is over 100 µM. The inhibition result in series [2] is “inactive”.

These data come from ChEMBL document CHEMBL3352512, “Thiazolidone derivatives as inhibitors of chikungunya virus” (Eur J Med Chem, 2015).
